Measured values from ChEMBL document CHEMBL4368858, “Search for a 5-CT alternative. In vitro and in vivo evaluation of novel pharmacological tools: 3-(1-alkyl-1H-imidazol-5-yl)-1H-indole-5-carboxamides, low-basicity 5-HT7 receptor agonists” (Medchemcomm, 2018).
Activity calls are given as the source filed them.

Columns and labels:
CYP2C9 = CYP2C9 (Homo sapiens, UniProt P11712); experiment: Inhibition of CYP2C9 (unknown origin) assessed as residual activity at 25 uM using beetle D-luciferin as substrate by CYP450-Glo assay relative to control; format: ADME; conditions: CYP2C9 enzyme (unknown origin), probe beetle D-luciferin, read-out: Activity
How it was run: (§1)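 Luminescent P450-Glo assays for CYP3A4, CYP2D6 and CYP2C9 run per the kit protocol. Triplicate wells, final concentrations 0.01–25 μM, same across all three isoforms. Activity given as % of control.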

CYP3A4 = CYP3A4 (Homo sapiens, UniProt P08684); experiment: Inhibition of CYP3A4 (unknown origin) assessed as residual activity at 10 uM using beetle D-luciferin as substrate by CYP450-Glo assay relative to control; format: ADME; conditions: CYP3A4 enzyme (unknown origin), probe beetle D-luciferin, read-out: Activity; how it was run: as §1
[1] = Permeability of the compound by PAMPA; format: ADME; conditions: read-out: permeability
How it was run: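 Passive permeability measured on a pre-coated PAMPA plate system. Concentrations were quantified against calibration curves made by capillary electrophoresis with diode-array detection. The permeability coefficient Pe is reported in 10^-6 cm s^-1 as mean ± SD of triplicates.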

[2] = Drug metabolism in mouse liver microsomes measured after 120 mins in presence of NADPH generating system by UPLC analysis; format: ADME, Microsome; conditions: read-out: Drug metabolism
How it was run: (§2)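 Incubation with human, rat or mouse liver microsomes for 120 min at 37 °C with an NADPH regeneration system. Reaction mixtures analysed by UPLC for metabolites and % substrate metabolized.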

[3] = Mutagenicity in Salmonella typhimurium TA100 assessed as revertant colonies at 10 uM by Ames test; format: toxicity; conditions: salmonella enterica subsp. enterica serovar typhimurium
How it was run: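 Ames microplate fluctuation assay with S. typhimurium TA100 in 384-well format, run in triplicate. Medium control baseline defined as mean revertants in growth medium + 1% DMSO plus one SD. Positive wells counted; a 2-fold increase over baseline flagged as a mutagen alert.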

[4] = Retention time of the compound in rat liver microsomes in presence of NADPH generating system by UPLC analysis; format: ADME, Microsome
How it was run: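 Incubated with rat liver microsomes plus an NADPH regeneration system for 120 min at 37 °C. Reaction mixtures were analysed by UPLC to detect metabolites and their retention times.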

P-glycoprotein (ABCB1) = P-glycoprotein (ABCB1) (Homo sapiens, UniProt P08183); experiment: Inhibition of recombinant human membrane bound Pgp assessed as basal ATP consumption at 100 uM after 40 mins by Pgp-Glo luminescence assay relative to control; set-up: scale not given: the % may be the effect or the level left; conditions: read-out: Activity
How it was run: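 Pgp-Glo luminescence assay measuring Pgp ATP consumption. Compounds incubated with Pgp membranes at 100 μM for 40 min at 37 °C in triplicate. Na3VO4 (100 μM) used as reference inhibitor and verapamil (200 μM) as stimulator; basal activity taken as the vanadate-versus-untreated signal difference.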

[5] = Drug metabolism in human liver microsomes measured after 120 mins in presence of NADPH generating system by UPLC analysis; format: ADME, Microsome; conditions: for Drug metabolism: microsomes, 2 h; how it was run: as §2
[6] = Drug metabolism in rat liver microsomes measured after 120 mins in presence of NADPH generating system by UPLC analysis; format: ADME, Microsome; conditions: for metabolised at 2 h: liver microsomes, read-out: Drug metabolism; how it was run: as §2
CYP2D6 = CYP2D6 (Homo sapiens, UniProt P10635); experiment: Inhibition of CYP2D6 (unknown origin) assessed as residual activity at 10 uM using beetle D-luciferin as substrate by CYP450-Glo assay relative to control; format: ADME; conditions: CYP2D6 enzyme (unknown origin), probe beetle D-luciferin, read-out: Activity; how it was run: as §1
D(2) dopamine receptor = D(2) dopamine receptor (Homo sapiens, UniProt P14416); experiment: Displacement of [3H]-raclopride from recombinant human D2LR receptor expressed in HEK293 cells measured after 1 hr by microbeta counting method; format: cell-based
How it was run: (§3)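 Radioligand displacement on cloned human receptors stably expressed in HEK-293 cells, except 5-HT2A, which was expressed in CHO cells. Radioligands: [3H]-LSD for 5-HT6, [3H]-5-CT for 5-HT7, [3H]-ketanserin for 5-HT2A, [3H]-raclopride for D2.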

[7] = target: 5-hydroxytryptamine receptor 7 (Homo sapiens, UniProt P34969); experiment: Displacement of [3H]-5-CT from recombinant human 5HT7b receptor expressed in HEK293 cells measured after 1 hr by microbeta counting method; format: cell-based; how it was run: as §3
[8] = target: T1, 5-hydroxytryptamine receptor 2A (Homo sapiens, UniProt P28223); experiment: Displacement of [3H]-ketanserin from recombinant human 5HT2A receptor expressed in CHOK1 cells measured after 1 hr by microbeta counting method; format: cell-based; how it was run: as §3
[9] = target: T2, 5-hydroxytryptamine receptor 1A (Homo sapiens, UniProt P08908); experiment: Displacement of [3H]-8-OH-DPAT from recombinant human 5HT1A receptor expressed in HEK293 cells measured after 1 hr by microbeta counting method; format: cell-based
T2 sequence (P08908 whole entry): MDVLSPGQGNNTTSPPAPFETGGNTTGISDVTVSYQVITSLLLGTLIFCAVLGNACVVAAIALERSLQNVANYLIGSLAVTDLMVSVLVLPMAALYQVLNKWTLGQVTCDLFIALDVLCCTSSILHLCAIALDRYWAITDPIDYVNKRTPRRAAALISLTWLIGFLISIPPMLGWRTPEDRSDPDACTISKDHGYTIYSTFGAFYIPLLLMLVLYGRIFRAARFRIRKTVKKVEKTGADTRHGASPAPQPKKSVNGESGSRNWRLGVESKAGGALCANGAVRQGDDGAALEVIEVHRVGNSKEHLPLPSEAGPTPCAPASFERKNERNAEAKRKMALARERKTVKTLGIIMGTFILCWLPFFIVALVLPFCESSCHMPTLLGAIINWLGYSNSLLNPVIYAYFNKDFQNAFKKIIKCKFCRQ
How it was run: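 Cloned human 5-HT1A receptor stably expressed in HEK-293 cells; displacement of [3H]-8-OH-DPAT.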

Cytochrome P450 2D6 = Cytochrome P450 2D6 (Homo sapiens, UniProt P10635); experiment: Inhibition of CYP2D6 (unknown origin) using beetle D-luciferin as substrate by CYP450-Glo assay; format: ADME
Cytochrome P450 3A4 = Cytochrome P450 3A4 (Homo sapiens, UniProt P08684); experiment: Inhibition of CYP3A4 (unknown origin) using beetle D-luciferin as substrate by CYP450-Glo assay; format: ADME
Homo sapiens = species: Homo sapiens; experiment: Selectivity ratio of Ki for displacement of [3H]-8-OH-DPAT from recombinant human 5HT1A receptor expressed in HEK293 cell membranes to Ki for displacement of [3H]-5-CT from recombinant human 5HT7b receptor expressed in HEK293 cell membranes
[10] = target: T3, 5-hydroxytryptamine receptor 6 (Homo sapiens, UniProt P50406); experiment: Displacement of [3H]-LSD from recombinant human 5HT6 receptor expressed in HEK293 cells measured after 1 hr by microbeta counting method; format: cell-based; how it was run: as §3
[11] = target: T2, 5-hydroxytryptamine receptor 1A; experiment: Displacement of [3H]8-OH-DPAT from recombinant human 5-HT1A receptor after 60 mins by scintillation counting analysis
How it was run: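 Radioligand displacement at cloned human 5-HT1A receptor stably expressed in HEK-293 cells, with [3H]-8-OH-DPAT as the radioligand.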

[12] = target: T3, 5-hydroxytryptamine receptor 6; experiment: Displacement of [3H]LSD from human recombinant 5-HT6 receptor after 120 mins by scintillation counting analysis
How it was run: (§4)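 Cloned human 5-HT6 receptor stably expressed in HEK-293 cells; displacement of [3H]-LSD.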

[13] = target: T1, 5-hydroxytryptamine receptor 2A; experiment: Displacement of [3H]ketanserin from recombinant human 5-HT2A receptor after 60 mins by scintillation counting analysis
How it was run: (§5)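 Cloned human 5-HT2A receptor stably expressed in CHO cells; displacement of [3H]-ketanserin.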

Mus musculus [14] = experiment: Reversal of MK-801-induced cognitive impairment in mouse assessed increase in novel object recognition at 1 mg/kg treated for 60 mins followed by MK-801 addition 30 mins prior to testing by novel object recognition test; format: functional, organism-based
How it was run: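 Mice adapted to an open field for 10 min. Next day: MK-801 0.3 mg kg-1 i.p. given 30 min before training, with the test compound given 60 min before MK-801. Training (T1) used two identical objects; in the retention trial 1 h later one object was replaced by a novel one. Exploration of each object was scored over 5 min. Means ± SEM.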

[15] = Hepatotoxicity against human HepG2 cells assessed as ATP level at 100 uM after 3 hrs by CellTiter-Glo luminescent cell viability assay relative to control; format: toxicity, cell-based; conditions: read-out: Activity
How it was run: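 HepG2 cells exposed 3 h at 1, 10 and 100 μM. […] Run in quadruplicate; result given as % of control.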

[16] = Retention time of the compound in mouse liver microsomes in presence of NADPH generating system by UPLC analysis; format: ADME, Microsome; how it was run: as §2
Mus musculus [17] = experiment: Anxiolytic-like activity in albino Swiss mouse assessed as reduction in stress-induced hyperthermia by measuring reduction in body temperature at 15 mg/kg administered 60 mins prior to testing measured for 15 mins; format: functional, organism-based
How it was run: (§6)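 Albino Swiss mice housed singly 24 h before test, dosed 1, 5 or 15 mg kg-1 60 min before test. Rectal temperature read to 0.1 °C at t = 0 (T1) and +15 min (T2) after transfer to a new cage. SIH taken as T2 − T1; T1 compared with vehicle for basal temperature effect. Groups of 8–10; one-way ANOVA with Dunnett's test.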

[18] = Toxicity in albino Swiss mouse assessed as effect on body temperature at 1 to 15 mg/kg; format: organism-based; conditions: in vivo; how it was run: as §6
[19] = target: T1, 5-hydroxytryptamine receptor 2A; experiment: Displacement of [3H]ketanserin from recombinant human 5-HT2A receptor expressed in cell membrane after 1.5 hrs by scintillation counting analysis; format: cell membranes; how it was run: as §5
[20] = target: T3, 5-hydroxytryptamine receptor 6; experiment: Displacement of [3H]LSD from human recombinant 5-HT6 receptor expressed in cell membrane after 1.5 hrs by scintillation counting analysis; format: cell membranes; how it was run: as §4
[21] = target: 5-hydroxytryptamine receptor 5A (Homo sapiens, UniProt P47898); experiment: Displacement of [3H]LSD from human recombinant 5-HT5A receptor expressed in cell membrane after 1.5 hrs by scintillation counting analysis; format: cell membranes
HEK293 = experiment: Cytotoxicity against HEK293 cells assessed as reduction in cell viability at 1 uM after 72 hrs by MTS assay relative to control; conditions: human, hek293, 72 h

Sequence of 5-hydroxytryptamine receptor 7 (P34969 whole entry): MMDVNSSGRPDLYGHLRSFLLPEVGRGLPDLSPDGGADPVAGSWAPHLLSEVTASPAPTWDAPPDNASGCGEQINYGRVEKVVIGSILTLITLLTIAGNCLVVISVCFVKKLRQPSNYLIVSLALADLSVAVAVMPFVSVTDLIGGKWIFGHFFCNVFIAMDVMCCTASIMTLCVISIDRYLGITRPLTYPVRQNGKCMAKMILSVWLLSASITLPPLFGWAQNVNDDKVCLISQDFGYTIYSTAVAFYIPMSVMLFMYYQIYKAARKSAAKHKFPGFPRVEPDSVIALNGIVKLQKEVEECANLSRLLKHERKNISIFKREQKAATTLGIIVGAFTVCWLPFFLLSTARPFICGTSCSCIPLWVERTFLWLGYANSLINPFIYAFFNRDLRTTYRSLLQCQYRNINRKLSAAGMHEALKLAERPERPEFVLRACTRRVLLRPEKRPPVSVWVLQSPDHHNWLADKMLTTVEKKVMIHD
Sequence of CYP2D6 (P10635 whole entry): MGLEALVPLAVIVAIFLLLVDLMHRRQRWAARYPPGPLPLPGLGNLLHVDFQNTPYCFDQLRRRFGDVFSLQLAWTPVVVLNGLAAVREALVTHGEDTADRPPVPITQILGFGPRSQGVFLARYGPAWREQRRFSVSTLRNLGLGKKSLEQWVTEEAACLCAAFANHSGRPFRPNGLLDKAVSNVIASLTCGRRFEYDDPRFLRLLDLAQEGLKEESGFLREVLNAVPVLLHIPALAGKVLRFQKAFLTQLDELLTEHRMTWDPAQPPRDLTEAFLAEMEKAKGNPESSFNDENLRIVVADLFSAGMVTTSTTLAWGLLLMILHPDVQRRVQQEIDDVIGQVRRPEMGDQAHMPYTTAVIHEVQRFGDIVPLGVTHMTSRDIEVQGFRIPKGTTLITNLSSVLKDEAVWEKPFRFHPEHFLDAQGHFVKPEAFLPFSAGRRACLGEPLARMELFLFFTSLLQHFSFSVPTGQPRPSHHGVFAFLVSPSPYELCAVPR
Sequence of CYP2C9 (P11712 whole entry, canonical isoform): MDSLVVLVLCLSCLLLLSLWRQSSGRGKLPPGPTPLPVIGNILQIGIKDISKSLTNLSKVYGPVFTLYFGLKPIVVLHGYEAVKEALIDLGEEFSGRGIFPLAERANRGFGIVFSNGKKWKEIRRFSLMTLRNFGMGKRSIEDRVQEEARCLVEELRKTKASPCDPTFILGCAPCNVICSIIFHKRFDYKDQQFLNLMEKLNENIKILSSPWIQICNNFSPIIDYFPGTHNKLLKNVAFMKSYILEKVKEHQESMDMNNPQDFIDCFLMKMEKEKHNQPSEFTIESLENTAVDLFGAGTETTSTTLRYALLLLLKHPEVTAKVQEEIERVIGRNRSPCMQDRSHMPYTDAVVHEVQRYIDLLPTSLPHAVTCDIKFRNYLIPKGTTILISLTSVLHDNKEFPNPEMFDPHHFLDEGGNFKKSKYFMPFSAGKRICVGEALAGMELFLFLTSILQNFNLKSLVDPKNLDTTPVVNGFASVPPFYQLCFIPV
Sequence of CYP3A4 (P08684 whole entry): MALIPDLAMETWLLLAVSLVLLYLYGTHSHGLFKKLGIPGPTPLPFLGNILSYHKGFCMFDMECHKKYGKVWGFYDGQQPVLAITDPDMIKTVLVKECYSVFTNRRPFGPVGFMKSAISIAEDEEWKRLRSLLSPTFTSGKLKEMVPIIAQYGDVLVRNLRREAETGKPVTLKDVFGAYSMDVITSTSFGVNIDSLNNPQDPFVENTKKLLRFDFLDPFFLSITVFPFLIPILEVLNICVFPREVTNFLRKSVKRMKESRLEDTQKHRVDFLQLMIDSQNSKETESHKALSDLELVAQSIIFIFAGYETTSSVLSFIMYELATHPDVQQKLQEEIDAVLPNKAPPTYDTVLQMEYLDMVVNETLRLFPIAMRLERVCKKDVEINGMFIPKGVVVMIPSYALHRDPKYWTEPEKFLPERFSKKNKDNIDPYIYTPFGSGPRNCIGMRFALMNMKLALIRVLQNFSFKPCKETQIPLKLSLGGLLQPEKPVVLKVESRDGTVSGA
Sequence of D(2) dopamine receptor (P14416 whole entry): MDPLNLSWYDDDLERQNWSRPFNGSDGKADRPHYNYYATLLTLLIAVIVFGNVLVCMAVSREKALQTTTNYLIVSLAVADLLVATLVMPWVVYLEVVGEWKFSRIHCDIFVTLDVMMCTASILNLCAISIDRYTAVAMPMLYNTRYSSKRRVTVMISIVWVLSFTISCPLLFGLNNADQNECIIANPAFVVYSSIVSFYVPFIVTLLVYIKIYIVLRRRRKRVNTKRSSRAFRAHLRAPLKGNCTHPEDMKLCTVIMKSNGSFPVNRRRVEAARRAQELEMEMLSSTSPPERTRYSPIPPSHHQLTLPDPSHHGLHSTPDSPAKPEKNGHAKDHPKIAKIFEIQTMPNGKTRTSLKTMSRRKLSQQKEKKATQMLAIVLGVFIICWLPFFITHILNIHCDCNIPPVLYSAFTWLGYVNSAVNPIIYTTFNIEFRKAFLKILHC
Sequence of P-glycoprotein (ABCB1) (P08183 whole entry): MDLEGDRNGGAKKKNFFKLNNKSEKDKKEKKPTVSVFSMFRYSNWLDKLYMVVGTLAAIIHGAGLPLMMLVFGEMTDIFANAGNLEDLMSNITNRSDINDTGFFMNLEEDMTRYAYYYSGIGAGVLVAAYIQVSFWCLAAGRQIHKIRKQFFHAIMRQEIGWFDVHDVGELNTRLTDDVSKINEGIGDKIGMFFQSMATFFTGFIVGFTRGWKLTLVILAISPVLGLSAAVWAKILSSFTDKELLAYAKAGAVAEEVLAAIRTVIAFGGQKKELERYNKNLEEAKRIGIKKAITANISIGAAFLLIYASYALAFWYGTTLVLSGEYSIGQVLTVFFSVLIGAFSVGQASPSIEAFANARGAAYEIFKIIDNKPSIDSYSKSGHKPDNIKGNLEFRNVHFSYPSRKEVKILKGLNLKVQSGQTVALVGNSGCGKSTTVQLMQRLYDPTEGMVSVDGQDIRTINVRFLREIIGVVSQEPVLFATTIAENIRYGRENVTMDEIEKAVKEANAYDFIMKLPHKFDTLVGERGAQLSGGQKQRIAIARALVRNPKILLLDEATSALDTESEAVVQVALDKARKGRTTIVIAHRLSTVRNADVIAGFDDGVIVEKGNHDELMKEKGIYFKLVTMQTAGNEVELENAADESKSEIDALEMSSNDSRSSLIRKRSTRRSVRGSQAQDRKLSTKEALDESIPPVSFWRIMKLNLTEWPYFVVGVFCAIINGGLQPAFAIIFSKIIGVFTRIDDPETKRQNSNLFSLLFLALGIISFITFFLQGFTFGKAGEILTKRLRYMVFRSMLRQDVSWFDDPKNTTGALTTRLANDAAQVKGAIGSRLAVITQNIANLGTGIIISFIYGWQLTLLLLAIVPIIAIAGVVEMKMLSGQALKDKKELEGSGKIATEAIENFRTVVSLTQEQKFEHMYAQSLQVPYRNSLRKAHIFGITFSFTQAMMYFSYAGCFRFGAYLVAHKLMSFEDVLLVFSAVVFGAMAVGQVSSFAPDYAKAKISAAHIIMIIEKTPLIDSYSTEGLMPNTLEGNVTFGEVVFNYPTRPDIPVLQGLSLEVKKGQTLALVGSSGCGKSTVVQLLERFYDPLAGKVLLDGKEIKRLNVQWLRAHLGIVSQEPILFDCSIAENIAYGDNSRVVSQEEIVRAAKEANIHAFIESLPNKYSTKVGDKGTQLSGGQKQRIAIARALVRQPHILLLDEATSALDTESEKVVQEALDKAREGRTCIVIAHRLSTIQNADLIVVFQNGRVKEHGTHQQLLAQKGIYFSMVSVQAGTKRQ
T1 sequence (P28223 whole entry): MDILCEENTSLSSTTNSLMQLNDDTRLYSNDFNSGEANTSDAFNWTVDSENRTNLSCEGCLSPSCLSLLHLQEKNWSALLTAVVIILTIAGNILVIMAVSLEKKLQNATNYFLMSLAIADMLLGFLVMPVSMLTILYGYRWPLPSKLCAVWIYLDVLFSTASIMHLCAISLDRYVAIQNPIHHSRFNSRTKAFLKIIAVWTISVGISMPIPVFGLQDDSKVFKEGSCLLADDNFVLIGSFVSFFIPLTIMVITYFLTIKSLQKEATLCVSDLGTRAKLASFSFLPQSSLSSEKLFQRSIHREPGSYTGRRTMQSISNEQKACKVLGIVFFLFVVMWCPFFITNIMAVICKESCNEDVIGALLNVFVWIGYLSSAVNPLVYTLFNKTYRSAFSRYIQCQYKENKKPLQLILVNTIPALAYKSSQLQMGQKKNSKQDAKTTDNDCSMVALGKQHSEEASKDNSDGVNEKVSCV
T3 sequence (P50406 whole entry): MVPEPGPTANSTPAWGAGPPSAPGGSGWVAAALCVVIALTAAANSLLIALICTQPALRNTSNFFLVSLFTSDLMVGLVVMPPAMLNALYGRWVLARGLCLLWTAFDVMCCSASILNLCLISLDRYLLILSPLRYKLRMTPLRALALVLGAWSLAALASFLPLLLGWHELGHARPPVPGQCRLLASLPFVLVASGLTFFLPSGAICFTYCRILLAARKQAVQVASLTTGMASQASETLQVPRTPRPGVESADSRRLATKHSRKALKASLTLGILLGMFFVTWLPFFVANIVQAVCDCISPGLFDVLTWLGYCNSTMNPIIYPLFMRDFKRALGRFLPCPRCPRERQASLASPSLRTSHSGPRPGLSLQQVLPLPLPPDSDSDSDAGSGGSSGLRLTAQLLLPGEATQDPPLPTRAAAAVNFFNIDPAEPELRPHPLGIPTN
Sequence of Cytochrome P450 2D6 (P10635 whole entry): as the sequence (P10635 whole entry) above
Sequence of 5-hydroxytryptamine receptor 5A (P47898 whole entry): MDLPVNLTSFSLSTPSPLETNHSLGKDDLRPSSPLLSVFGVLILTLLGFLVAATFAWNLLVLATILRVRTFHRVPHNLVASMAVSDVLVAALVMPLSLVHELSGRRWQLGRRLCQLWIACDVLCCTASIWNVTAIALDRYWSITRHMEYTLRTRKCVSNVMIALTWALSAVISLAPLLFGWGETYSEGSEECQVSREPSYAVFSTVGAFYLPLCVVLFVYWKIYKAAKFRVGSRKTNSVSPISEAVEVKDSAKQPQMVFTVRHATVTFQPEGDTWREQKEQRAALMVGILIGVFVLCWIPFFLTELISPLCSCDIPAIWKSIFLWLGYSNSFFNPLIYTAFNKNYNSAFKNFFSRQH

| Structure (SMILES) | activity at 25 µM (CYP2C9) | activity at 10 µM (CYP3A4) | metabolised at 2 h [2] | Activity [3] | activity at 40 min, 100 µM (P-glycoprotein (ABCB1)) | activity at 10 µM (CYP2D6) | Ki (D(2) dopamine receptor) | Ki [7] | Ki [8] | Ki [9] | Ki [10] | other results |
| --- | --- | --- | --- | --- | --- | --- | --- | --- | --- | --- | --- | --- |
| NCCc1c[nH]c2ccc(C(N)=O)cc12 | 78.7% | 95.7% | 2% | 4 | 26.3% | 108% |  |  |  |  |  | Papp [1]: 3.54 ×10⁻⁶ cm/s; Retention_time [4]: 1.62 min; metabolised at 2 h ([5]; liver microsomes, read-out: Drug metabolism): 26%; metabolised at 2 h [6]: 20% |
| Cn1cncc1-c1c[nH]c2ccc(C(N)=O)cc12 | 37.2% | 29.4% | 9% | 12.3 | 60% | 55% | 5.56 µM | 0.006 µM | > 10 µM | 0.22 µM | 6.91 µM | IC50 (Cytochrome P450 2D6): 27.6 µM; IC50 (Cytochrome P450 3A4): 3.53 µM; Ratio Ki (Homo sapiens): 37; Drug metabolism [5]: Metabolite_Notdetected; Drug metabolism ([6]; microsomes, 2 h): Metabolite_Notdetected |
| CCn1cncc1-c1c[nH]c2ccc(S(N)(=O)=O)cc12 |  |  |  |  |  |  | > 10 µM | 6.42 µM | > 10 µM | > 10 µM | 7.27 µM |  |
| Cc1nn(C)c(C)c1-c1cccc(CCN(C)C)c1 |  |  |  |  |  |  |  |  |  |  |  | Ki [11]: 0.7 µM; Ki [12]: > 1 µM; Ki [13]: > 1 µM |
| CCn1cncc1-c1c[nH]c2ccc(I)cc12 |  |  |  |  |  |  | 4.85 µM |  | > 10 µM |  | 1.67 µM |  |
| CCn1cncc1-c1c[nH]c2ccc(C(N)=O)cc12 | 104% | 2.9% | 14% | 5.6 | 19.3% | 43.4% | > 10 µM |  | > 10 µM |  | > 10 µM | Activity (Mus musculus [14]): Active; viability at 3 h, 100 µM [15]: 102%; Papp [1]: 2.78 ×10⁻⁶ cm/s; IC50 (Cytochrome P450 2D6): 7.47 µM; IC50 (Cytochrome P450 3A4): 0.31 µM; Ratio Ki (Homo sapiens): 25; Drug metabolism [5]: Metabolite_Notdetected; Retention_time [16]: 1.6 min; Activity (Mus musculus [17]): Active; Activity [18]: Non-Toxic; metabolised at 2 h [6]: 7% |
| c1ccc(-c2ccccc2N2CCNCC2)cc1 |  |  |  |  |  |  |  |  |  |  |  | Ki [19]: 1.19 µM; Ki [20]: 0.596 µM; Ki [21]: 0.076 µM |
| CCn1cncc1-c1c[nH]c2ccc(C(=O)OC)cc12 |  |  |  |  |  |  | > 10 µM | 0.161 µM | > 10 µM | > 10 µM | 6.06 µM |  |
| N#CC(C#N)=NNc1cccc(Cl)c1 [CARBONYL CYANIDE M-CHLOROPHENYLHYDRAZONE] |  |  |  |  |  |  |  |  |  |  |  | Activity (HEK293): 40% |
| N#Cc1ccc(CNC(=O)CCCCCN2CCN(c3ccccc3-c3ccccc3)CC2)cc1 |  |  |  |  |  |  |  |  |  |  |  | Ki [19]: 0.626 µM; Ki [21]: 0.178 µM |
